Laboratory results as given in ChEMBL document CHEMBL3792345, “Isoquinoline-1,3-diones as Selective Inhibitors of Tyrosyl DNA Phosphodiesterase II (TDP2)” (J Med Chem, 2016).
Active and inactive are the calls of the source.

Assays:
[1] = target: T1, Tyrosyl-DNA phosphodiesterase 1 (Homo sapiens, UniProt Q9NUW8); assay: Inhibition of recombinant TDP1 (unknown origin) using 5'-[32P]-labeled single stranded oligonucleotide DNA containing 3'-phophotyrosine (N14Y) as substrate at 111 uM incubated for 15 mins by PAGE assay
[2] = target: T2, Tyrosyl-DNA phosphodiesterase 2 (Homo sapiens, UniProt O95551); assay: Inhibition of recombinant human TDP2 using 18-mer single stranded oligonucleotide DNA as substrate incubated for 15 mins by PAGE assay
T2 sequence (O95551 whole entry): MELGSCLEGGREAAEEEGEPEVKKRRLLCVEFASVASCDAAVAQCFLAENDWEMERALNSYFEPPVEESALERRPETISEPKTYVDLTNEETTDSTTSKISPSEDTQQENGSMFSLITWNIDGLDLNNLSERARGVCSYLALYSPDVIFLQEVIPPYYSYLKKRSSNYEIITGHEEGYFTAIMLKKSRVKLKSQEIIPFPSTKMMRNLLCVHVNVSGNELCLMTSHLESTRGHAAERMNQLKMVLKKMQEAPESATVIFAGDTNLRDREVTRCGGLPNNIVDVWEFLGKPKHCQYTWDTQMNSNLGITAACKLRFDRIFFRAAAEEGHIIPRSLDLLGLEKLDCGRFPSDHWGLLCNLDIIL
How it was run: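 1 nM TY18 substrate (α³²P-cordycepin-3′-labelled 18-mer ssDNA) with 25 pM recombinant human TDP2, 15 min at room temperature in LMP2 buffer (pH 7.5, 5 mM MgCl₂). Dose–response at 1.4, 4.1, 12.3, 37, 111 μM, resolved on gels. IC50 is mean ± SD of at least three independent experiments.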

[3] = target: T2, Tyrosyl-DNA phosphodiesterase 2; assay: Inhibition of human TDP2 expressed in DT40 cells (TDP2-knockout) using 18-mer single stranded oligonucleotide DNA as substrate incubated for 15 mins by PAGE assay
How it was run: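 Extract from 1 × 10⁷ TDP2−/− DT40 cells complemented with human TDP2, prepared as the TDP1 extracts. 1 nM TY18 substrate (α³²P-cordycepin-3′-labelled 18-mer) with 5 μg/mL extract ± inhibitor, 15 min at room temperature. Products resolved on gel.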

[4] = Cytotoxicity against chicken DT40 knockout cells expressing human TDP2 after 72 hrs by ATPlite assay; type: functional; conditions: Gallus gallus, DT40, 72 h
How it was run: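 DT40 cells lacking endogenous TDP2 and complemented with human TDP2, following an earlier protocol. For synergy, the compound was combined with different etoposide concentrations.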

[5] = species on record: Gallus gallus; assay: Potentiation of ETP-induced cytotoxicity against chicken DT40 knockout cells expressing human TDP2 after 72 hrs by ATPlite assay; type: functional, cell-based
How it was run: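 DT40 cells lacking endogenous TDP2 and complemented with human TDP2, following an earlier protocol. CC90 is the concentration killing 90% of cells, measured without etoposide. For synergy, the compound was combined with different etoposide concentrations.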

[6] = target: T1, Tyrosyl-DNA phosphodiesterase 1; assay: Inhibition of recombinant TDP1 (unknown origin) using 5'-[32P]-labeled single stranded oligonucleotide DNA containing 3'-phophotyrosine (N14Y) as substrate incubated for 15 mins by PAGE assay
[7] = target: T1, Tyrosyl-DNA phosphodiesterase 1; assay: Inhibition of human TDP1 expressed in DT40 cells (TDP1-knockout) using N14Y single stranded oligonucleotide DNA as substrate incubated for 15 mins by PAGE assay

T1 sequence (Q9NUW8 whole entry): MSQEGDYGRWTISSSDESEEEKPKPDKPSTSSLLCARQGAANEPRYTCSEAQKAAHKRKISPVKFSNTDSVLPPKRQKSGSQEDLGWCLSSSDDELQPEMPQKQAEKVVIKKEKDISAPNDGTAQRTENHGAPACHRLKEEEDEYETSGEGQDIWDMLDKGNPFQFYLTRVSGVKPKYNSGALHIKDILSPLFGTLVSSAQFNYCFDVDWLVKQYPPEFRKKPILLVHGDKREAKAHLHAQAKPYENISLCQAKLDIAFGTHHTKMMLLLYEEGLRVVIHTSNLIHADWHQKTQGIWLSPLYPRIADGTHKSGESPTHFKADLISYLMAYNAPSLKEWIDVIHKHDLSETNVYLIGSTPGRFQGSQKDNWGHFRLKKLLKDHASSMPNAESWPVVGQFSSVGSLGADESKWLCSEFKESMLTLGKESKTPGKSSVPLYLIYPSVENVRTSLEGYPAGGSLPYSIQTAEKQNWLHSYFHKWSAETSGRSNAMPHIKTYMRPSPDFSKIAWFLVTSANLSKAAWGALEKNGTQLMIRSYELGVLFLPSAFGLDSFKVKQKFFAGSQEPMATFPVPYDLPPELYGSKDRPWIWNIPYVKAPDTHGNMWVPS

Structure (SMILES)	inhibition [1]	IC50 [2]	IC50 [3]	IC50 [6]	IC50 [7]	CC90 [4]	Activity [5]
O=C1Cc2ccc(-c3cccc([N+](=O)[O-])c3)cc2C(=O)N1	inactive	11 µM					
O=C1Cc2ccc(I)cc2C(=O)N1	inactive	9.8 µM					
O=C1Cc2ccc(C(=O)O)cc2C(=O)N1	inactive	3 µM	5.2 µM			> 50 µM	inactive
O=C1Cc2ccccc2C(=O)N1	inactive	25 µM					
O=C1Cc2ccc(-c3ccco3)cc2C(=O)N1O	inactive	> 111 µM					
O=C1Cc2c(Br)cccc2C(=O)N1	inactive	> 37 µM					
O=c1[nH]c(=O)c2ccc(-c3ccccc3)cc2[nH]1	inactive	> 111 µM					
O=C1Cc2cc(-c3ccco3)ccc2C(=O)N1		10 µM	25 µM	> 111 µM	> 111 µM		inactive
O=C1Cc2cc(-c3cccc([N+](=O)[O-])c3)ccc2C(=O)N1	inactive	10 µM	25 µM				
O=C1NC(=O)c2ccc(-c3ccco3)c3cccc1c23	inactive	> 111 µM					
O=C1Cc2cc(Br)ccc2C(=O)N1	inactive	11 µM					
O=C1Cc2c(cccc2-c2ccco2)C(=O)N1	inactive	> 111 µM					
O=C1Cc2cc([N+](=O)[O-])ccc2C(=O)N1	inactive	19 µM					
Nc1cccc(-c2ccc3c(c2)C(=O)NC(=O)C3)c1	inactive	> 111 µM					
COc1ccc(OC)c(-c2ccc3c(c2)CC(=O)NC3=O)c1	inactive	16 µM					
O=C1Cc2cc(-c3ccco3)ccc2C(=O)N1O		> 111 µM		> 111 µM			
O=C1Cc2cc(C(=O)c3cccc([N+](=O)[O-])c3)ccc2C(=O)N1	inactive	11 µM					
CCOC(=O)C1C(=O)NC(=O)c2ccc(Br)cc21 (configuration not stated)	inactive	14 µM					
COc1ccc(-c2ccc3c(c2)CC(=O)NC3=O)cc1F	inactive	3 µM	4.3 µM				
O=C1Cc2cccc(-c3cccc(O)c3)c2C(=O)N1	inactive	26 µM					
O=C1Cc2cc(-c3cnc4ccccc4c3)ccc2C(=O)N1	inactive	9.3 µM	> 111 µM				
O=C1Cc2cc(I)ccc2C(=O)N1	inactive	7.6 µM	9.3 µM			9.5 µM	inactive

Structure (SMILES)	inhibition [1]	IC50 [2]	IC50 [3]	IC50 [6]	IC50 [7]	CC90 [4]	Activity [5]
O=C1Cc2cc(C(=O)O)ccc2C(=O)N1	inactive	> 111 µM					
O=C1Cc2cc(-c3ccc(F)cc3F)ccc2C(=O)N1	inactive	4.5 µM	5.5 µM				
O=C1Cc2ccc(C(=O)c3cccc([N+](=O)[O-])c3)cc2C(=O)N1	inactive	5.4 µM					
O=C1Cc2cc(-c3ccccc3C(=O)O)ccc2C(=O)N1	inactive	> 111 µM					
COc1cccc(OC)c1-c1ccc2c(c1)CC(=O)NC2=O	inactive	> 37 µM					
Nc1c2c(nn1-c1ccccn1)CC(=O)NC2=O	inactive	> 111 µM					
O=C1Cc2ccc(-c3cccc(O)c3)cc2C(=O)N1	inactive	15 µM					
O=C1Cc2c(cccc2-c2cccc([N+](=O)[O-])c2)C(=O)N1	inactive	> 37 µM					
O=C1Cc2cc(-c3nc4ccccc4s3)ccc2C(=O)N1	inactive	5.1 µM	11 µM			12 µM	inactive
O=C1Cc2cccc(I)c2C(=O)N1	inactive	7.5 µM	2.6 µM				
O=C1Cc2ccc(-c3ccco3)cc2C(=O)N1	inactive	13 µM	50 µM				
CS(=O)(=O)Nc1cccc(-c2ccc3c(c2)C(=O)NC(=O)C3)c1	inactive	4.5 µM					
O=C1NC(=O)c2ccc(Br)c3cccc1c23	inactive	> 111 µM					
Nc1c2c(nn1-c1ccc(F)cc1)CC(=O)NC2=O	inactive	> 111 µM					
O=C1Cc2cc(C(F)(F)F)ccc2C(=O)N1	inactive	7 µM	3.5 µM				
O=C1Cc2ccc(-c3cccnc3)cc2C(=O)N1	inactive	20 µM					
Nc1c2c(nn1-c1ccccc1)CC(=O)NC2=O	inactive	> 111 µM					
O=C1Cc2cccc(-c3cccc([N+](=O)[O-])c3)c2C(=O)N1	inactive	19 µM					
O=C1Cc2cc(-c3cccc(-c4ccccc4)c3)ccc2C(=O)N1	inactive	> 111 µM					
O=C1Cc2ccc(-c3cccc(Cl)c3)cc2C(=O)N1	inactive	1.7 µM	3.2 µM				
CC(=O)Nc1c2c(nn1-c1ccccc1)CC(=O)NC2=O	inactive	> 111 µM					
O=C1Cc2cc(Cc3ccccc3)ccc2C(=O)N1	inactive	> 111 µM					

Now from value to molecule, other results behind:

inhibition [1]	IC50 [2]	IC50 [3]	IC50 [6]	IC50 [7]	Structure (SMILES)	CC90 [4]	Activity [5]
inactive	21 µM	42 µM			O=C1Cc2cc(-c3cccc(C(=O)O)c3)ccc2C(=O)N1		
inactive	16 µM				NC(=O)c1cccc(-c2ccc3c(c2)CC(=O)NC3=O)c1		
inactive	3.2 µM	2.7 µM			O=C1Cc2cc(-c3ccc(C(F)(F)F)cc3)ccc2C(=O)N1		
inactive	13 µM	35 µM			O=C1Cc2cc(-c3cccc(O)c3)ccc2C(=O)N1		
inactive	30 µM				O=C1Cc2cc(-c3ccc(C(=O)O)cc3)ccc2C(=O)N1		
inactive	11 µM				C=CC(=O)Nc1cccc(-c2ccc3c(c2)C(=O)NC(=O)C3)c1		
inactive	4.1 µM	5.3 µM			O=C1Cc2cc(-c3ccc(F)c(Cl)c3)ccc2C(=O)N1		
inactive	42 µM	55 µM			Nc1cccc(-c2ccc3c(c2)CC(=O)NC3=O)c1		
inactive	23 µM	> 111 µM			O=C1Cc2cc(-c3ccccc3)ccc2C(=O)N1		
inactive	6.4 µM	4.5 µM			O=C1Cc2cc(-c3ccc(Cl)cc3)ccc2C(=O)N1		
inactive	1.9 µM	2.2 µM			CS(=O)(=O)Nc1ccc(-c2ccc3c(c2)CC(=O)NC3=O)cc1		
inactive	10 µM				C=CC(=O)Nc1ccc(-c2ccc3c(c2)CC(=O)NC3=O)cc1		
inactive	18 µM	25 µM			CS(=O)(=O)Nc1cccc(-c2ccc3c(c2)CC(=O)NC3=O)c1		
inactive	36 µM	40 µM			Nc1ccc(-c2ccc3c(c2)CC(=O)NC3=O)cc1		
inactive	16 µM	23 µM			O=C1Cc2cc(-c3cccnc3)ccc2C(=O)N1		
inactive	7.1 µM				O=C1Cc2ccc(-c3ccc(Br)cc3)cc2C(=O)N1		
inactive	14 µM				O=C1Cc2ccc(-c3ccc(O)cc3)cc2C(=O)N1		
inactive	5.5 µM	15 µM			CC(=O)c1cccc(-c2ccc3c(c2)CC(=O)NC3=O)c1		
inactive	5.6 µM	3.3 µM			O=C1Cc2cc(-c3cccc(Cl)c3)ccc2C(=O)N1		
inactive	8 µM	6.5 µM			O=C1Cc2cc(-c3cccc(Br)c3)ccc2C(=O)N1		
